Measurements from publication PMC9283305 (Nitric oxide : biology and chemistry, 2022).
Substitutions are numbered along the chain they refer to. Names may count otherwise. Like-named read-outs stand apart in the source and are kept apart here. One block for each molecule: values may come before it.

Tests used:
[1] = cited from earlier work
[2] = 37°C, 100 mM sodium phosphate, pH 7.4; cited from earlier work
[3] = cited from earlier work; for Nitrite reductase reaction rate constant: 37°C, 100 mM sodium phosphate, pH 7.4
[4] = Autoxidation of the ferrous-dioxygen; assay type: biochemical, human
In short: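 Human Cygb WT and mutants were His-tagged, expressed in SoluBL21 cells and purified on Ni-NTA. Fe(II)-O2 was formed by excess dithionite reduction, then G25 gel filtration in aerobic buffer, mixed with prewarmed buffer at 37 °C and followed spectrally for 30–60 min. For two surface mutants, deoxy protein was made in a glovebox, desalted anaerobically and mixed 4:1 with O2-saturated buffer; read at 1 spectrum/s for 1000 s. At least triplicate; mean ± SD.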

[5] = Nitrite reduction to NO by ferrous globins in the presence of excess dithionite; assay type: biochemical, human; details: for Nitrite reductase reaction rate constant: 37°C, 100 mM sodium phosphate, pH 7.4, excess dithionite
In short: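 Ran in 100 mM sodium phosphate, pH 7.4, 37 °C, with 2.5 mM dithionite to keep heme ferrous and remove O2. Globin (2–10 μM) was mixed with nitrite, typically 1–10 mM, or 250 μM–2 mM for distal-His mutants. Spectra were read over 350–700 nm and fit single-exponential; rate constants came from the nitrite series. At least triplicate, with ≥2 protein batches; mean ± SD.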

Oleic acid = assay type: binding, human
In short: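 Oleate was titrated into ferric distal-His mutant globins with imidazole present: 250 μM, or a series of imidazole levels. Difference spectra were taken by subtracting the initial spectrum. The absorbance difference at the wavelength of largest change was fit against oleate concentration to give an apparent KD. Buffer was 100 mM sodium phosphate, pH 7.4, 25 °C.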

[6] = Imidazole binding to ferric cytoglobin by UV-Vis difference spectroscopy; set-up: species or system human; details: read-out: Imidazole KD; ferric protein
In short: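 Ferric globin (5–15 μM) was titrated with imidazole stocks (1–100 mM) to about 100–15000 μM final. Buffer was 100 mM sodium phosphate, pH 7.4, at 25 °C. UV-Vis difference spectra were taken, and the max–min absorbance difference was plotted against ligand. KD came from a 1:1 quadratic binding fit. At least triplicate, with ≥2 protein batches; mean ± SD.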

[7] = 37°C, 100 mM sodium phosphate, pH 7.4
[8] = 37°C, 100 mM sodium phosphate, pH 7.4, decay fit to a two-exponential equation

B1: zebrafish Cygb1: zebrafish cytoglobin 1, a five-coordinate native globin (protein, UniProt Q8UUR3 1-174, looked up)
Cytoglobin-1: MEGDGGVQLTQSPDSLTEEDVCVIQDTWKPVYAERDNAGVAVLVRFFTNFPSAKQYFEHFRELQDPAEMQQNAQLKEHGQRVLNALNTLVENLRDADKLNTIFNQMGKSHALRHKVDPVYFKILAGVILEVLVEAFPQCFSPAEVQSSWSKLMGILYWQMNRVYAEVGWENSKK
Lipid binding [1]: do not show appreciable lipid binding

B2: Neuroglobin Wild-type: wild-type human neuroglobin (protein, UniProt Q9NPG2 1-151, looked up)
Neuroglobin: MERPEPELIRQSWRAVSRSPLEHGTVLFARLFALEPDLLPLFQYNCRQFSSPEDCLSSPEFLDHIRKVMLVIDAAVTNVEDLSSLEEYLASLGRKHRAVGVKLSSFSTVGESLLYMLEKCLGPAFTPATRAAWSQLYGAVVQAMSRGWDGE
Autoxidation rate [2]: 0.23 ± 0.03^b min^−1 | Nitrite reductase reaction rate constant [3]: 0.52 ± 0.19^d M^−1s^−1

B3: Neuroglobin H64A: human neuroglobin distal histidine His64(E7) to Ala mutant (protein, UniProt Q9NPG2 1-151, looked up, variant H64A)
Neuroglobin: B2 Neuroglobin with H64A
Autoxidation rate [2]: 0.066 ± 0.005^b min^−1 | Nitrite reductase reaction rate constant [3]: 1120 ± 140^d M^−1s^−1

B4: Neuroglobin H64Q: human neuroglobin distal histidine His64(E7) to Gln mutant (protein, UniProt Q9NPG2 1-151, looked up, variant H64Q)
Neuroglobin: B2 Neuroglobin with H64Q
Autoxidation rate [2]: 0.010 ± 0.002^b min^−1 | Nitrite reductase reaction rate constant [3]: 387 ± 21^d M^−1s^−1

B6: Neuroglobin H64W: human neuroglobin distal histidine His64(E7) to Trp mutant (protein, UniProt Q9NPG2 1-151, looked up, variant H64W)
Neuroglobin: B2 Neuroglobin with H64W
Autoxidation rate [2]: 0.076 ± 0.006^b min^−1 | Nitrite reductase reaction rate constant [3]: 7.6 ± 1.3^d M^−1s^−1

B7: H81A: human cytoglobin distal histidine His81(E7) to Ala mutant (protein, UniProt Q8WWM9 1-190, looked up, variant H81A)
Cytoglobin: MEKVPGEMEIERRERSEELSEAERKAVQAMWARLYANCEDVGVAILVRFFVNFPSAKQYFSQFKHMEDPLEMERSPQLRKAACRVMGALNTVVENLHDPDKVSSVLALVGKAHALKHKVEPVYFKILSGVILEVVAEEFASDFPPETQRAWAKLRGLIYSHVTAAYKEVGWVQQVPNATTPPATLPSSGP
Autoxidation rate [4, 7]: 0.094 ± 0.038 min⁻¹ | Nitrite reductase reaction rate constant [5]: 1100 ± 100 M⁻¹ s⁻¹ | Nitrite reductase reaction rate constant ([5]; listed as His81Ala): up to 1100 M^−1s^−1 | Fold increase in nitrite reduction rate constant versus Cygb WT [5]: up to 1000 fold

B8: H81L: human cytoglobin distal histidine His81(E7) to Leu mutant (protein, UniProt Q8WWM9 1-190, looked up, variant H81L)
Cytoglobin: B7 Cytoglobin with A81L
Autoxidation rate [4, 7]: 0.314 ± 0.043 min⁻¹ | Nitrite reductase reaction rate constant [5]: 76 ± 16 M⁻¹ s⁻¹ | Nitrite reduction rate relative to Ngb H64L ([5]; relative to the Ngb H64L rate): about 25% | Fold increase in oleic acid KD versus WT (Oleic acid; versus Cygb WT): 4 fold

More lines, main results first:

Nitrite reductase reaction rate constant [5]: 302 ± 55 M⁻¹ s⁻¹
B5: Neuroglobin H64L: His-tagged neuroglobin distal histidine His64(E7) to Leu mutant (protein, UniProt Q9NPG2 1-151, looked up, variant H64L)
Neuroglobin: B2 Neuroglobin with H64L
Autoxidation rate [4, 7]: 0.010 ± 0.004 min⁻¹

Nitrite reductase reaction rate constant [5]: 210 ± 44 M⁻¹ s⁻¹ | Change of oleic acid binding (apparent KD) in the presence of imidazole (Oleic acid; several saturating concentrations of imidazole (Figure 5)): slight upwards trend
B9: H81Q: human cytoglobin distal histidine His81(E7) to Gln mutant (protein, UniProt Q8WWM9 1-190, looked up, variant H81Q)
Cytoglobin: B7 Cytoglobin with A81Q
Autoxidation rate [4, 7]: 0.019 ± 0.005 min⁻¹

Nitrite reductase reaction rate constant [5]: 0.65 ± 0.14 M⁻¹ s⁻¹
B10: K116E: human cytoglobin surface mutant Lys116 to Glu (protein, UniProt Q8WWM9 1-190, looked up, variant K116E)
Cytoglobin: B7 Cytoglobin with A81H, K116E
Autoxidation rate [4, 7]: 0.366 ± 0.057 min⁻¹

Nitrite reductase reaction rate constant [5]: 10.7 ± 2.1 M⁻¹ s⁻¹
B11: H81W: human cytoglobin distal histidine His81(E7) to Trp mutant (protein, UniProt Q8WWM9 1-190, looked up, variant H81W)
Cytoglobin: B7 Cytoglobin with A81W
Autoxidation rate [4, 7]: 0.135 ± 0.034 min⁻¹

Nitrite reductase reaction rate constant [5]: 0.66 ± 0.18 M⁻¹ s⁻¹
B12: L108Q: human cytoglobin hydrophobic surface patch mutant Leu108 to Gln (protein, UniProt Q8WWM9 1-190, looked up, variant L108Q)
Cytoglobin: B7 Cytoglobin with A81H, L108Q
Autoxidation rate [4, 7]: 0.116 ± 0.051 min⁻¹

Nitrite reductase reaction rate constant [5]: 3.76 ± 0.85 M⁻¹ s⁻¹
B13: V105Y: human cytoglobin hydrophobic surface patch mutant Val105 to Tyr (protein, UniProt Q8WWM9 1-190, looked up, variant V105Y)
Cytoglobin: B7 Cytoglobin with A81H, V105Y
Autoxidation rate [4, 7]: 0.107 ± 0.018 min⁻¹ | Fold increase in nitrite reduction rate constant versus Cygb WT [5]: 3 fold

Kd [6]: ~1 mM
B14: Cytoglobin Wild-type: wild-type (WT) human Cygb protein, His-tagged, recombinantly expressed (protein, UniProt Q8WWM9 1-190, looked up)
Cytoglobin: B7 Cytoglobin with A81H
modifications: His-tag
Autoxidation rate [2]: 0.270 ± 0.020^a min^−1 | Nitrite reductase reaction rate constant [3]: 1.14 ± 0.07^e M^−1s^−1 | Nitrite reduction rate ([3]; in the presence of the intramolecular disulfide bond): 32.3 M⁻¹ s⁻¹ | Binding to lipids ([1]; Cygb with the reduced thiols): little or no binding | Kd ([1]; read-out: KD for lipids such as oleic acid and cardiolipin): ~1000 nM

Nitrite reductase reaction rate constant [5]: 1.24 ± 0.18 M⁻¹ s⁻¹
B15: T91D: human cytoglobin mutant Thr91 to Asp (protein, UniProt Q8WWM9 1-190, looked up, variant T91D)
Cytoglobin: B7 Cytoglobin with A81H, T91D
Autoxidation rate [4, 7]: 0.062 ± 0.005 min⁻¹

Nitrite reductase reaction rate constant [5]: 0.90 ± 0.30 M⁻¹ s⁻¹
B16: R84E: human cytoglobin surface mutant Arg84 to Glu (protein, UniProt Q8WWM9 1-190, looked up, variant R84E)
Cytoglobin: B7 Cytoglobin with A81H, R84E
Autoxidation rate constant for the fast phase [4, 8]: 2.362 ± 0.359^c min^−1 | Autoxidation rate constant for the slower phase [4, 8]: 0.303 ± 0.037 min⁻¹ | Share of the autoxidation decay accounted for by the fast phase ([4]; 37°C, 100 mM sodium phosphate, pH 7.4, two-exponential fit): 73 ± 12% | Fold increase in autoxidation rate constant as compared to WT ([4]; versus WT cytoglobin): roughly 10 fold
